Experiments:
[1] = system: Candida albicans; test: Antifungal activity against Candida albicans ATCC 90028 after 48 hrs by CLSI broth microdilution method; format: functional; details: ATCC 90028, 48 h
In short: (§1)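 Yeast CLSI broth microdilution (M27-A3). Compounds dissolved in DMSO at 100× the top test concentration, then diluted as serial two-fold dilutions in RPMI 1640 to final 0.125–64. Inoculum was 1.0–1.5 × 10^3 cells mL−1, incubated at 35 °C and read for growth at 48 h. MIC is the lowest concentration giving ≥50% growth inhibition versus growth control. Reported as the median of five replicates and as the geometric mean.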

[2] = system: Candida albicans; test: Antifungal activity against Candida albicans ATCC 20891 after 48 hrs by CLSI broth microdilution method; format: functional; details: ATCC 20891, 48 h; in short: as §1
[3] = system: Candida albicans; test: Antifungal activity against Candida albicans PMC 1011 after 48 hrs by CLSI broth microdilution method; format: functional; details: PMC 1011, 48 h; in short: as §1
[4] = system: Pichia kudriavzevii; test: Antifungal activity against Candida krusei DSM 6128 after 48 hrs by CLSI broth microdilution method; format: functional; details: DSM 6128, 48 h; in short: as §1
[5] = system: Pichia kudriavzevii; test: Antifungal activity against Candida krusei PMC 0613 after 48 hrs by CLSI broth microdilution method; format: functional; details: PMC 0613, 48 h; in short: as §1
[6] = system: Candida tropicalis; test: Antifungal activity against Candida tropicalis PMC 0910 after 48 hrs by CLSI broth microdilution method; format: functional; details: PMC 0910, 48 h; in short: as §1
[7] = system: Candida tropicalis; test: Antifungal activity against Candida tropicalis DSM 11953 after 48 hrs by CLSI broth microdilution method; format: functional; details: DSM 11953, 48 h; in short: as §1
[8] = system: Candida parapsilosis; test: Antifungal activity against Candida parapsilosis DSM 11224 after 48 hrs by CLSI broth microdilution method; format: functional; details: Lodderomyces parapsilosis, DSM 11224, 48 h; in short: as §1
[9] = system: Candida parapsilosis; test: Antifungal activity against Candida parapsilosis ATCC 22019 after 48 hrs by CLSI broth microdilution method; format: functional; details: Lodderomyces parapsilosis, ATCC 22019, 48 h; in short: as §1
[10] = system: Nakaseomyces glabratus; test: Antifungal activity against Candida glabrata PMC 0805 after 48 hrs by CLSI broth microdilution method; format: functional; details: PMC 0805, 48 h; in short: as §1
[11] = system: Nakaseomyces glabratus; test: Antifungal activity against Candida glabrata PMC 0807 after 48 hrs by CLSI broth microdilution method; format: functional; details: PMC 0807, 48 h; in short: as §1
[12] = system: Cryptococcus neoformans; test: Antifungal activity against Cryptococcus neoformans PMC 2123 after 72 hrs by CLSI broth microdilution method; format: functional; details: PMC 2123, 72 h
In short: (§2)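 Cryptococcus neoformans tested by CLSI broth microdilution in RPMI 1640, with serial two-fold dilutions from DMSO stocks at 100× the top concentration, final 0.125–64. Inoculum was 1.0–1.5 × 10^3 cells mL−1 at 35 °C, with growth read at 72 h. MIC is the lowest concentration with ≥50% growth inhibition versus control. Median of five replicates, plus geometric mean.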

[13] = system: Cryptococcus neoformans; test: Antifungal activity against Cryptococcus neoformans PMC 2136 after 72 hrs by CLSI broth microdilution method; format: functional; details: PMC 2136, 72 h; in short: as §2
[14] = system: Cryptococcus neoformans; test: Antifungal activity against Cryptococcus neoformans PMC 2115 after 72 hrs by CLSI broth microdilution method; format: functional; details: PMC 2115, 72 h; in short: as §2
[15] = system: Cryptococcus neoformans; test: Antifungal activity against Cryptococcus neoformans PMC 2103 after 72 hrs by CLSI broth microdilution method; format: functional; details: PMC 2103, 72 h; in short: as §2
[16] = system: Cryptococcus neoformans; test: Antifungal activity against Cryptococcus neoformans PMC 2107 after 72 hrs by CLSI broth microdilution method; format: functional; details: PMC 2107, 72 h; in short: as §2
[17] = system: Cryptococcus neoformans; test: Antifungal activity against Cryptococcus neoformans PMC 2102 after 72 hrs by CLSI broth microdilution method; format: functional; details: PMC 2102, 72 h; in short: as §2
[18] = system: Cryptococcus neoformans; test: Antifungal activity against Cryptococcus neoformans DSM 11959 after 72 hrs by CLSI broth microdilution method; format: functional; details: DSM 11959, 72 h; in short: as §2
[19] = system: Cryptococcus neoformans; test: Antifungal activity against Cryptococcus neoformans PMC 2111 after 72 hrs by CLSI broth microdilution method; format: functional; details: PMC 2111, 72 h; in short: as §2
[20] = system: Trichophyton mentagrophytes; test: Antifungal activity against Trichophyton mentagrophytes DSM 4870 after 72 hrs by CLSI broth microdilution method; format: functional; details: DSM 4870, 72 h
In short: (§3)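 Dermatophytes tested by CLSI broth microdilution for filamentous fungi (M38-A2). Serial two-fold dilutions of DMSO-dissolved compound in RPMI 1640, final 0.125–64. Inoculum was 0.4–5 × 10^4 CFU mL−1, incubated at 35 °C and read at 72 h. MIC80 is the lowest concentration giving ≥80% growth inhibition versus growth control. Median of five replicates, plus geometric mean.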

[21] = system: Trichophyton mentagrophytes; test: Antifungal activity against Trichophyton mentagrophytes PMC 6515 after 72 hrs by CLSI broth microdilution method; format: functional; details: PMC 6515, 72 h; in short: as §3
[22] = system: Trichophyton mentagrophytes; test: Antifungal activity against Trichophyton mentagrophytes PMC 6531 after 72 hrs by CLSI broth microdilution method; format: functional; details: PMC 6531, 72 h; in short: as §3
[23] = system: Trichophyton mentagrophytes; test: Antifungal activity against Trichophyton mentagrophytes PMC 6509 after 72 hrs by CLSI broth microdilution method; format: functional; details: PMC 6509, 72 h; in short: as §3
[24] = system: Trichophyton mentagrophytes; test: Antifungal activity against Trichophyton mentagrophytes PMC 6503 after 72 hrs by CLSI broth microdilution method; format: functional; details: PMC 6503, 72 h; in short: as §3
[25] = system: Trichophyton mentagrophytes; test: Antifungal activity against Trichophyton mentagrophytes PMC 6552 after 72 hrs by CLSI broth microdilution method; format: functional; details: PMC 6552, 72 h; in short: as §3
[26] = system: Nannizzia gypsea; test: Antifungal activity against Microsporum gypseum PMC 7303 after 72 hrs by CLSI broth microdilution method; format: functional; details: PMC 7303, 72 h; in short: as §3
[27] = system: Nannizzia gypsea; test: Antifungal activity against Microsporum gypseum PMC 7331 after 72 hrs by CLSI broth microdilution method; format: functional; details: PMC 7331, 72 h; in short: as §3
[28] = system: Nannizzia gypsea; test: Antifungal activity against Microsporum gypseum DSM 3824 after 72 hrs by CLSI broth microdilution method; format: functional; details: DSM 3824, 72 h; in short: as §3
[29] = system: Candida albicans; test: Antifungal activity against Candida albicans PMC 1040R after 48 hrs by CLSI broth microdilution method; format: functional; in short: as §1
[30] = system: Candida albicans; test: Antifungal activity against Candida albicans PMC 1041R after 48 hrs by CLSI broth microdilution method; format: functional; in short: as §1
[31] = system: Nakaseomyces glabratus; test: Antifungal activity against Candida glabrata PMC 0850R after 48 hrs by CLSI broth microdilution method; format: functional; in short: as §1
[32] = system: Nakaseomyces glabratus; test: Antifungal activity against Candida glabrata PMC 0851R after 48 hrs by CLSI broth microdilution method; format: functional; in short: as §1
[33] = system: Nakaseomyces glabratus; test: Antifungal activity against Candida glabrata PMC 0852R after 48 hrs by CLSI broth microdilution method; format: functional; in short: as §1
[34] = system: Nakaseomyces glabratus; test: Antifungal activity against Candida glabrata PMC 0853R after 48 hrs by CLSI broth microdilution method; format: functional; in short: as §1
[35] = system: Candida albicans; test: Antifungal activity against Candida albicans PMC 1042R after 48 hrs by CLSI broth microdilution method; format: functional; in short: as §1
[36] = Cytotoxicity against human A549 cells after 48 hrs by MTT assay; format: cell-based
In short: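 A549 cells (ATCC CCL-185) seeded at 2 × 10^4/well in phenol-red-free RPMI 1640 with 10% FBS, L-glutamine, penicillin and streptomycin, at 37 °C and 5% CO2. Exposed 48 h to DMSO-dissolved compounds (final 16–256; at least five concentrations, triplicate). MTT added for 3–4 h, crystals solubilized, OD read at 570 nm. CC50 taken versus the DMSO control. Mean ± SD of two independent experiments.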

[37] = system: Candida albicans; test: Antifungal activity against Candida albicans ATCC 24433 after 48 hrs by CLSI broth microdilution method; format: functional; details: ATCC 24433, 48 h; in short: as §1
[38] = system: Candida albicans; test: Antifungal activity against Candida albicans ATCC 3153 after 48 hrs by CLSI broth microdilution method; format: functional; details: ATCC 3153, 48 h; in short: as §1
[39] = system: Candida albicans; test: Antifungal activity against Candida albicans ATCC 10231 after 48 hrs by CLSI broth microdilution method; format: functional; details: ATCC 10231, 48 h; in short: as §1
[40] = system: Candida albicans; test: Antifungal activity against Candida albicans ATCC 76615 after 48 hrs by CLSI broth microdilution method; format: functional; details: ATCC 76615, 48 h; in short: as §1
[41] = system: Candida albicans; test: Antifungal activity against Candida albicans ATCC 10261 after 48 hrs by CLSI broth microdilution method; format: functional; details: ATCC 10261, 48 h; in short: as §1

O=C(OC(Cn1ccnc1)c1ccc(Cl)cc1)N1CCN(c2ccc(Cl)cc2)CC1 (stereo unspecified)
8 µg/mL: MIC50 [11] | MIC80 [20] | MIC80 [22] | MIC80 [23] | MIC80 [28] | MIC50 [30] | MIC50 [31] | MIC50 [32]
0.25 µg/mL: MIC50 [3]
1 µg/mL: MIC50 [5] | MIC50 [8] | MIC50 [9] | MIC50 [10] | MIC80 [25] | MIC50 [37]
0.5 µg/mL: MIC50 [1] | MIC50 [2] | MIC50 [38] | MIC50 [39] | MIC50 [41]
32 µg/mL: MIC50 [29]
4 µg/mL: MIC50 [4] | MIC50 [6] | MIC50 [7] | MIC50 [12] | MIC50 [13] | MIC50 [14] | MIC50 [15] | MIC50 [16] | MIC50 [17] | MIC80 [21] | MIC50 [33] | MIC50 [34] | MIC50 [35]
82.2 µg/mL: CC50 at 48 h [36]
2 µg/mL: MIC50 [18] | MIC50 [19] | MIC80 [24] | MIC80 [26] | MIC80 [27] | MIC50 [40]
